Assays:
Rattus norvegicus = assay: Antiinflammatory activity in Wistar rat assessed as inhibition of carrageenan-induced hind paw edema at 20 mg/kg, po administered 30 mins before carrageenan challenge measured after 5 hrs by plethysmometer; type: functional
In short: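 Wistar rats of either sex, 150–175 g, fasted 16 h, n = 6 per group. Compound given orally at 20 mg/kg as a suspension in 1% CMC in water (10 mL/kg); controls got vehicle only. After 30 min, 0.1 mL of 1% carrageenan in saline was injected subplantar into the left hind paw. Paw volume was measured by plethysmometer at 0, 3 and 5 h. Inhibition = (1 − Vt/Vc) × 100, reported as mean ± SEM.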

UACC-257 = assay: Anticancer activity against human UACC257 cells after 48 hrs; type: functional; conditions: UACC-257, 48 h
In short: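 NCI ~60 human tumour cell line panel with a 48 h incubation. GI50 is the concentration giving a 50% fall in net growth, TGI gives total growth inhibition, and LC50 gives a net 50% loss of initial cells. An effect not reached or exceeded is reported as greater or less than the highest or lowest concentration tested.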

SMILES | inhibition in vivo at 20 mg/kg (Rattus norvegicus) [%] | GI50 (UACC-257) [µM] | LC50 (UACC-257) [µM] | TGI (UACC-257) [µM]
COc1ccc(C2CC(c3cc(Cl)c(C)cc3O)=NN2c2ccc(S(N)(=O)=O)cc2)cc1OC (stereo unspecified) | 68.3 | 4.22 | > 100 | 19.7
Cc1cc(O)c(C2=NN(c3ccc(S(N)(=O)=O)cc3)C(c3ccccc3Cl)C2)cc1Cl (stereo unspecified) | 71.4 | 11.8 | > 100 | 79.6
Cc1cc(O)c(C2=NN(c3ccc(S(N)(=O)=O)cc3)C(/C=C/c3ccccc3)C2)cc1Cl (stereo unspecified) | 71.4 | 14.5 | > 100 | 45.7
Cc1cc(O)c(C2=NN(c3ccc(S(N)(=O)=O)cc3)C(c3ccccc3O)C2)cc1Cl (stereo unspecified) | 59.5 | 6.92 | 59 | 22.1
